Measured values published in ChEMBL document CHEMBL1121508, “Synthesis of alpha-methylene-gamma-butyrolactones: a structure-activity relationship study of their allergenic power” (1980).

Columns and labels:
Assay type in all cases: functional
Cavia porcellus [1] = species: Cavia porcellus; test: Number of guinea pigs sensitized to the sesquiterpene isoalantolactone (out of 8 guinea pigs); also: test concentration or dose not given here
Summary of the method: (§1)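 Female guinea pigs (albino Hartley and Himalayan spotted Füllingsdorf), 300–500 g, sensitized by Klečak's method. The hapten was emulsified in Freund's complete adjuvant and injected intradermally into the shaved nuchal region on alternate days, five injections in all. Skin reactions at elicitation were scored up to 3 (erythema plus swelling well beyond the test area) and 4 (necrosis or ulceration). Irritation thresholds were first set on untreated animals by the same elicitation procedure.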

Cavia porcellus [2] = species: Cavia porcellus; test: Average skin reaction in guinea pig sensitized to the sesquiterpene alantolactone; summary of the method: as §1
Cavia porcellus [3] = species: Cavia porcellus; test: Average skin reaction in guinea pig sensitized to the sesquiterpene isoalantolactone; summary of the method: as §1
Cavia porcellus [4] = species: Cavia porcellus; test: Number of guinea pigs sensitized to alpha-methylene-gamma-butyrolactone (out of 10 guinea pigs); summary of the method: as §1; also: test concentration or dose not given here
Cavia porcellus [5] = species: Cavia porcellus; test: Number guinea pigs sensitized to the sesquiterpene alantolactone (out of 7 guinea pigs); summary of the method: as §1; also: test concentration or dose not given here
Cavia porcellus [6] = species: Cavia porcellus; test: Average skin reaction in guinea pig sensitized to alpha-methylene-gamma-butyrolactone; summary of the method: as §1
Cavia porcellus [7] = species: Cavia porcellus; test: Average skin reaction in guinea pig sensitized to the sesquiterpene alantolactone (toxic); summary of the method: as §1
Cavia porcellus [8] = species: Cavia porcellus; test: Average skin reaction in guinea pig sensitized to the sesquiterpene isoalantolactone (toxic); summary of the method: as §1
Cavia porcellus [9] = species: Cavia porcellus; test: Average skin reaction in guinea pig sensitized to alpha-methylene-gamma-butyrolactone (toxic); summary of the method: as §1
Cavia porcellus [10] = species: Cavia porcellus; test: Open Epicutaneous tests were performed on guinea pigs sensitized to alpha-methylene-gamma-butyrolactone; summary of the method: as §1; also: test concentration or dose not given here
Cavia porcellus [11] = species: Cavia porcellus; test: Average skin reaction in guinea pig sensitized to the sesquiterpene alantolactone*-toxic; summary of the method: as §1

SMILES | No. of sensitive (Cavia porcellus [1]) | Average skin reaction (Cavia porcellus [2]) | Average skin reaction (Cavia porcellus [3]) | No. of sensitive (Cavia porcellus [4]) | No. of sensitive (Cavia porcellus [5]) | Average skin reaction (Cavia porcellus [6]) | Average skin reaction (Cavia porcellus [7]) | Average skin reaction (Cavia porcellus [8]) | Average skin reaction (Cavia porcellus [9]) | Average skin reaction (Cavia porcellus [10]) | Average skin reaction (Cavia porcellus [11])
C=C1CC2(OC1=O)C1CCC(C1)C2(C)C (centres undefined) | 8 | 0.7 | 1.1 | 0 | 7 | 0 |  |  |  |  | 
C=C1CC2(CCCCC2)OC1=O | 8 | 0.5 | 0.8 | 2 | 5 | 0.1 |  |  |  |  | 
C=C1CC2(CCCc3ccccc32)OC1=O (centres undefined) | 8 |  |  | 10 | 7 | 0.9 | 1.7 | 2 |  |  | 
C=C1C(=O)OC2CC3(C)CCCC(C)C3=CC12 (centres undefined) | 8 | 3 | 2.1 | 0 | 7 | 0 |  |  |  |  | 
C=C1CC2(CCC(C(C)(C)C)CC2)OC1=O (centres undefined) | 8 | 0.8 | 1.1 | 1 | 6 | 0 |  |  |  |  | 
C=C1CC(C)(c2ccccc2)OC1=O (centres undefined) | 8 |  |  | 5 | 7 |  | 1.1 | 1.3 | 0.4 |  | 
C=C1CC2(CCC3(CC2)CC(=C)C(=O)O3)OC1=O (centres undefined) | 1 | 0 | 0.1 | 0 | 0 | 0 |  |  |  |  | 
C=C1CC2(CCCC2)OC1=O | 1 | 0.2 | 0.1 | 0 | 2 | 0 |  |  |  |  | 
C=C1CC(c2ccccc2)OC1=O (centres undefined) | 8 |  |  | 10 | 7 |  | 1.1 | 1.5 | 1.4 |  | 
C=C1CC(CC)OC1=O (centres undefined) |  |  |  | 0 |  | 0 |  |  |  |  | 
C=C1CC(c2ccccc2)(c2ccccc2)OC1=O | 5 | 0.9 | 0.4 | 0 | 7 |  |  |  |  | 0 | 
C=C1C(=O)O[C@@H]2C[C@@]3(C)CCCC(=C)[C@@H]3C[C@H]12 [ISOALANTOLACTONE] | 8 | 1.4 | 1.4 | 0 | 7 | 0 |  |  |  |  | 
C=C1CC(C(C)C)(C(C)C)OC1=O | 6 |  | 0.5 | 0 | 6 | 0 |  |  |  |  | 0.6
C=C1CC(C)OC1=O (centres undefined) | 0 | 0 | 0 | 7 | 0 | 0.6 |  |  |  |  | 
C=C1C(=O)OC2CC3(C)CCCC4(CO4)C3CC12 (centres undefined) | 8 | 0.7 | 1 |  | 7 |  |  |  |  |  | 
C=C1C(=O)OC2CC3(C)CCCC(=O)C3CC12 (centres undefined) | 8 | 0.9 | 0.9 |  | 7 |  |  |  |  |  | 
C=C1CC2(CC3CCC2C3)OC1=O (centres undefined) | 4 | 0.3 | 0.2 | 0 | 4 | 0 |  |  |  |  | 

SMILES | No. of sensitive (Cavia porcellus [1]) | Average skin reaction (Cavia porcellus [2]) | Average skin reaction (Cavia porcellus [3]) | No. of sensitive (Cavia porcellus [4]) | No. of sensitive (Cavia porcellus [5]) | Average skin reaction (Cavia porcellus [6]) | Average skin reaction (Cavia porcellus [7]) | Average skin reaction (Cavia porcellus [8]) | Average skin reaction (Cavia porcellus [9]) | Average skin reaction (Cavia porcellus [10]) | Average skin reaction (Cavia porcellus [11])
C=C1CC(CCCCCCCCCCC)OC1=O (centres undefined) | 8 |  |  | 10 | 7 |  | 0.9 | 1.2 | 1 |  | 
C=C1CC2(OC1=O)C1CC3CC(C1)CC2C3 (centres undefined) | 8 | 0.8 | 0.8 | 2 | 6 | 0.1 |  |  |  |  | 
C=C1CC(C(C)(C)C)OC1=O (centres undefined) | 5 | 0.3 | 0.5 | 1 | 3 | 0.1 |  |  |  |  | 
C=C1C(=O)OC2CCCCC12 (centres undefined) | 1 | 0.1 | 0.1 | 3 | 1 | 0.1 |  |  |  |  | 
C=C1CC2(CC[C@@]3(C)C(CC[C@H]4[C@@H]5CC[C@H](C(C)CCCC(C)C)[C@@]5(C)CC[C@@H]43)C2)OC1=O (some centres undefined) | 0 | 0.1 | 0 | 0 | 1 | 0 |  |  |  |  | 
C=C1CC(C)(C)OC1=O | 0 | 0 | 0 | 6 | 0 | 0.5 |  |  |  |  | 
C=C1CC2(CCCC3CCCCC32)OC1=O (centres undefined) | 8 | 1.4 | 1.4 | 0 | 7 | 0 |  |  |  |  | 
C=C1CC2(CC3CC4(CC(=C)C(=O)O4)CC3C2)OC1=O (centres undefined) | 3 | 0.2 | 0.2 | 1 | 2 | 0 |  |  |  |  | 
C=C1C(=O)OC2C3CCC(C3)C12 (centres undefined) | 8 | 0.9 | 1 | 2 | 7 | 0.1 |  |  |  |  | 
C=C1CC2(OC1=O)C(C)CCCC2C (centres undefined) | 8 | 1 | 1.7 | 0 | 7 | 0 |  |  |  |  | 
C=C1CC2(CCCCCCCCC2)OC1=O | 7 | 1.1 | 0.9 | 0 | 7 | 0 |  |  |  |  | 
C=C1C(=O)OC(c2ccccc2)(c2ccccc2)C1C(=O)OCC (centres undefined) | 0 | 0.1 | 0 | 0 | 1 | 0 |  |  |  |  | 
C=C1CC(C)(CC)OC1=O (centres undefined) | 6 | 0.4 | 0.4 | 0 | 5 | 0 |  |  |  |  | 
C=C1CCOC1=O [TULIPALINE A] |  | 0.1 |  | 10 | 1 | 1.9 |  |  |  |  | 
C=C1CC(CC)(CC)OC1=O | 8 | 0.4 | 0.7 | 0 | 5 | 0 |  |  |  |  | 
C=C1CC(C)(CC(C)(C)C)OC1=O (centres undefined) | 7 | 0.6 | 0.8 | 2 | 6 | 0.1 |  |  |  |  | 
C=C1CC2(CCCCCC2)OC1=O | 8 | 1.1 | 1.2 | 2 | 7 | 0.1 |  |  |  |  | 
